Data as given in ChEMBL document CHEMBL3751842, “Novel triazolothiadiazines act as potent anticancer agents in liver cancer cells through Akt and ASK-1 proteins” (Bioorg Med Chem, 2016).
Calls of active or inactive are those of the source. The calls are words filed in the database; no cut-off is given here.

What was measured:
Huh-7 [1] = assay: Induction of apoptosis in human HuH7 cells assessed as nuclear condensation at 10 uM after 48 hrs by Hoechst 33258 staining-based immunofluorescence microscopy; type: functional, cell-based
Procedure, shortened: (§1)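 Cells on coverslips were incubated overnight, then treated with 10 µM compound or DMSO for 48 h. They were washed in ice-cold PBS, fixed in cold methanol for 10 min, and stained with 1 µg/mL Hoechst 33258 for 5 min in the dark. Nuclei were examined by fluorescence microscopy with a 40x objective.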

[2] = Cytotoxicity against human Mahlavu cells assessed as growth inhibition after 72 hrs by sulforhodamine B assay; type: functional, cell-based
Procedure, shortened: (§2)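 Cells were grown at 37°C, 5% CO2 in DMEM with 10% FBS. They were seeded at 1000–3000 cells/well, grown 24 h, then exposed to compound at 2.5–40 µM for 72 h. Cells were fixed in 10% TCA for 1 h at 4°C, stained with 0.4% SRB in 1% acetic acid for 10 min, and the dye solubilized in 10 mM Tris. Absorbance was read at 515 nm; runs were in triplicate; IC50 was calculated, with fits of R2 0.8–1 accepted.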

MCF7 = assay: Cytotoxicity against human MCF7 cells assessed as growth inhibition after 72 hrs by sulforhodamine B assay; type: functional, cell-based; procedure, shortened: as §2
[3] = Cytotoxicity against human SNU475 cells assessed as growth inhibition after 72 hrs by sulforhodamine B assay; type: functional, cell-based, SNU-475; procedure, shortened: as §2
[4] = Cytotoxicity against human HuH7 cells assessed as growth inhibition after 72 hrs by sulforhodamine B assay; type: functional, cell-based, Huh-7; procedure, shortened: as §2
HepG2 = assay: Cytotoxicity against human HepG2 cells assessed as growth inhibition after 72 hrs by sulforhodamine B assay; type: functional, cell-based; procedure, shortened: as §2
[5] = Cytotoxicity against human HCT116 cells assessed as growth inhibition after 72 hrs by sulforhodamine B assay; type: functional, cell-based, HCT-116; procedure, shortened: as §2
[6] = Cytotoxicity against human FOCUS cells assessed as growth inhibition after 72 hrs by sulforhodamine B assay; type: functional, cell-based; procedure, shortened: as §2
Huh-7 [7] = assay: Cytotoxicity against human HuH7 cells assessed as cell impedance at IC25 to IC100 measured every 30 mins for 72 hrs by RT-CES assay; type: functional, cell-based; conditions: TDE = time-dependent effect
Procedure, shortened: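 Huh7 cells were seeded at 1000–5000 cells/well on electrode plates. […] Impedance was read as cell index every 10 min for the first 24 h, then every 30 min, over 72 h. Data were normalized to DMSO; inhibition (%) = [1 − (CI treated/CI DMSO)] × 100. Each experiment was run at least three times.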

Huh-7 [8] = assay: Induction of apoptosis in human HuH7 cells assessed as horseshoe nuclear structure at 10 uM after 48 hrs by Hoechst 33258 staining-based immunofluorescence microscopy; type: functional, cell-based; procedure, shortened: as §1
[9] = Cytotoxicity against human Hep3B cells assessed as growth inhibition after 72 hrs by sulforhodamine B assay; type: functional, cell-based, Hep 3B2; procedure, shortened: as §2
Huh-7 [10] = assay: Induction of cell cycle arrest in human HuH7 cells assessed as accumulation at subG1 phase at 10 uM after 24 to 48 hrs by propidium iodide staining based FACS analysis; type: functional
Procedure, shortened: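 Huh7 cells were seeded at 300,000 per 100-mm dish. After 24 h they were treated with 10 µM compound or DMSO for 24 h and 48 h. Cells were trypsinized, fixed in ice-cold 70% ethanol and stored at −20 °C. They were then stained with propidium iodide and cell-cycle distribution, including SubG1, was read by flow cytometry.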

[11] = Homo sapiens, Mahlavu, 72 h, read-out: IC50
[12] = Homo sapiens, MCF7, 72 h, read-out: IC50
[13] = Homo sapiens, SNU-475, 72 h, read-out: IC50
[14] = Homo sapiens, Huh-7, 72 h, read-out: IC50
[15] = Homo sapiens, HepG2, 72 h, read-out: IC50
[16] = Homo sapiens, HCT-116, 72 h, read-out: IC50
[17] = Homo sapiens, FOCUS, 72 h, read-out: IC50
[18] = Homo sapiens, Hep3B, 72 h, read-out: IC50

| Structure (SMILES) | Activity (Huh-7 [1]) | IC50 [2, 11] [µM] | IC50 (MCF7; [12]) [µM] | IC50 [3, 13] [µM] | IC50 [4, 14] [µM] | IC50 (HepG2; [15]) [µM] | IC50 [5, 16] [µM] | IC50 [6, 17] [µM] | Activity (Huh-7 [7]) | Activity (Huh-7 [8]) | IC50 [9, 18] [µM] | Activity (Huh-7 [10]) | IC50 ([2]; mahlavu) | IC50 (MCF7; mcf7) | IC50 ([3]; snu-475) | IC50 ([4]; huh-7) | IC50 (HepG2; hepg2) | IC50 ([5]; hct-116) | IC50 ([6]; focus) | IC50 ([9]; hep 3b2) |
| --- | --- | --- | --- | --- | --- | --- | --- | --- | --- | --- | --- | --- | --- | --- | --- | --- | --- | --- | --- | --- |
| CC(C)Cc1ccc(C(C)c2nnc3n2N=C(c2ccc(OC(F)(F)F)cc2)CS3)cc1 (stereo not drawn) | Active | 9.1 | 1.1 | 6.8 | 3.6 | 9.7 | 3 | 8.8 | tde | Active | 6.4 |  |  |  |  |  |  |  |  |  |
| CC(C)Cc1ccc(C(C)c2nnc3n2N=C(c2ccc(Br)cc2)CS3)cc1 (stereo not drawn) | Active | 8.9 | 9.4 | 10.1 | 4.9 | 6.4 | 7.1 | 5.9 | tde | Active | 8.3 | Active |  |  |  |  |  |  |  |  |
| CC(c1ccc(-c2ccccc2)c(F)c1)c1nnc2n1N=C(c1ccc(Br)cc1)CS2 (stereo not drawn) | inactive | 6.2 | 7.4 | 7 | 5 | 3.7 | 7.1 | 8.5 | tde | inactive | 1.5 |  |  |  |  |  |  |  |  |  |
| CC(c1ccc(-c2ccccc2)c(F)c1)c1nnc2n1N=C(c1ccc(F)cc1)CS2 (stereo not drawn) | Active | 7.4 | 8.1 | 6.6 | 4.9 | 5.1 | 10.5 | 3.5 | tde | Active | 2.6 |  |  |  |  |  |  |  |  |  |
| CC(c1ccc(-c2ccccc2)c(F)c1)c1nnc2n1N=C(c1ccc([N+](=O)[O-])cc1)CS2 (stereo not drawn) | inactive | 9.4 | 7.8 | 7.1 | 4.3 | 4.3 | 7.1 | 3.5 | tde | inactive | 2.9 |  |  |  |  |  |  |  |  |  |
| CC(c1ccc(-c2ccccc2)c(F)c1)c1nnc2n1N=C(c1ccc(Cl)cc1)CS2 (stereo not drawn) | Active | 6.1 | 8.7 | 3.8 | 3.9 | 6.7 | 7.8 | 5 | tde | Active | 3.8 | Active |  |  |  |  |  |  |  |  |
| CC(C(=O)O)c1ccc(-c2ccccc2)c(F)c1 (stereo not drawn) [FLURBIPROFEN] |  |  |  |  |  |  |  |  |  |  |  |  | Not Active | Not Active | Not Active | Not Active | Not Active | Not Active | Not Active | Not Active |
| CC(C)Cc1ccc(C(C)c2n[nH]c(=S)n2N)cc1 (stereo not drawn) |  | 16.2 | 16.1 | 11.7 | 23 |  | 27.4 |  |  |  | 13.1 |  |  |  |  |  | Not Active |  | Not Active |  |
| COc1ccc(C2=Nn3c(nnc3C(C)c3ccc(-c4ccccc4)c(F)c3)SC2)cc1 (stereo not drawn) | Active | 5.8 | 2.6 | 6.7 | 4.3 | 4.2 | 4.4 | 4.4 | tde | Active | 3.5 | Active |  |  |  |  |  |  |  |  |
| CC(c1ccc(-c2ccccc2)c(F)c1)c1nnc2n1N=C(c1ccc(Cl)cc1Cl)CS2 (stereo not drawn) | Active | 6.6 | 7.6 | 4.7 | 3.7 | 8.6 | 6.9 | 5.4 | tde | Active | 4.2 |  |  |  |  |  |  |  |  |  |
| CC(C)Cc1ccc(C(C)C(=O)O)cc1 (stereo not drawn) [IBUPROFEN] |  |  |  |  | 37.2 |  |  |  |  |  |  |  | Not Active | Not Active | Not Active |  | Not Active | Not Active | Not Active | Not Active |
| COc1ccc2cc(C(C)c3n[nH]c(=S)n3N)ccc2c1 (stereo not drawn) |  |  | 22.3 | 15.9 | 40.8 | 40 | 20.2 |  |  |  | 1.9 |  | Not Active |  |  |  |  |  | Not Active |  |
